According to ChEMBL document CHEMBL4390691, “Discovery of 1,3-dihydro-2H-imidazo[4,5-c]quinolin-2-ones based novel, potent and PI3Kδ selective inhibitors” (Bioorg Med Chem Lett, 2019):

Experiments:
[1] = Tmax in C57BL/6J mouse at 3 mg/kg, po measured up to 30 hrs by LC-MS/MS analysis; format: ADME, organism-based; settings: in vivo
Summary of the method: (§1)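 Male C57BL/6J mice (n = 6) received single doses of 3 mg/kg po or 1 mg/kg iv. Plasma concentrations were measured by LC-MS. Values are mean ± SD. Oral bioavailability (%F) was calculated from the ratio to iv AUC.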

[2] = molecular target: Phosphatidylinositol 4,5-bisphosphate 3-kinase catalytic subunit beta isoform (Homo sapiens, UniProt P42338); assay: Inhibition of human PI3Kbeta using PIP2 as substrate after 1 hr
Sequence of Phosphatidylinositol 4,5-bisphosphate 3-kinase catalytic subunit beta isoform (P42338 whole entry, canonical isoform): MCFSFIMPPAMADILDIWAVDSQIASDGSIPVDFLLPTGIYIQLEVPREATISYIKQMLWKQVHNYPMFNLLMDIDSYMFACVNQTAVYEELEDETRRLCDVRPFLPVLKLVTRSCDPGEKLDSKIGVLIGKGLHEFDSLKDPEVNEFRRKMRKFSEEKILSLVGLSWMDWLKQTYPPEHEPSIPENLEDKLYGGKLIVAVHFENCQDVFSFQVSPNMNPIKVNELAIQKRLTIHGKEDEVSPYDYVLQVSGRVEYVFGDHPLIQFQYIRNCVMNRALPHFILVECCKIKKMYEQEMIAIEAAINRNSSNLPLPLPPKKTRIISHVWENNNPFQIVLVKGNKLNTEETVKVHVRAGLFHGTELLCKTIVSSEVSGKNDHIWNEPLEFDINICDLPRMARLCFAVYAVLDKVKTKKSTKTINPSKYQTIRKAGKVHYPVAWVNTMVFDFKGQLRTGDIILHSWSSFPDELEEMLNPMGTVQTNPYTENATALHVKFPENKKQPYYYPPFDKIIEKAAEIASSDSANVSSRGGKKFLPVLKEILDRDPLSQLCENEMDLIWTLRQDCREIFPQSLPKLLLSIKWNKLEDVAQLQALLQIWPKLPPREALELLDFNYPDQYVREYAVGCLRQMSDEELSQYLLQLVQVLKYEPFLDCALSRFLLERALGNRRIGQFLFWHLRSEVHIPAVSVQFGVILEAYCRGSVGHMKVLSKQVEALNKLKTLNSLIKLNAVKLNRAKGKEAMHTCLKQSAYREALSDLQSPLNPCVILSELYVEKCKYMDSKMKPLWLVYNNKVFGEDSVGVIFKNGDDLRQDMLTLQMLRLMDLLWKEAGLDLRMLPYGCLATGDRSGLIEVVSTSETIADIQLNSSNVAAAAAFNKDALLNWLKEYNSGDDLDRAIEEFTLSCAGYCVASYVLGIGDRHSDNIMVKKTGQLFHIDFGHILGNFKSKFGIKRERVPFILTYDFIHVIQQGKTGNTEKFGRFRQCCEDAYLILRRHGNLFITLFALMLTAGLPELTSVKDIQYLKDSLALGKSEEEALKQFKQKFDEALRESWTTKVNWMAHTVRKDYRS

[3] = molecular target: Phosphatidylinositol 4,5-bisphosphate 3-kinase catalytic subunit alpha isoform (Homo sapiens, UniProt P42336); assay: Inhibition of human PI3Kalpha using PIP2 as substrate after 1 hr
Sequence of Phosphatidylinositol 4,5-bisphosphate 3-kinase catalytic subunit alpha isoform (P42336 whole entry, looked up, canonical isoform): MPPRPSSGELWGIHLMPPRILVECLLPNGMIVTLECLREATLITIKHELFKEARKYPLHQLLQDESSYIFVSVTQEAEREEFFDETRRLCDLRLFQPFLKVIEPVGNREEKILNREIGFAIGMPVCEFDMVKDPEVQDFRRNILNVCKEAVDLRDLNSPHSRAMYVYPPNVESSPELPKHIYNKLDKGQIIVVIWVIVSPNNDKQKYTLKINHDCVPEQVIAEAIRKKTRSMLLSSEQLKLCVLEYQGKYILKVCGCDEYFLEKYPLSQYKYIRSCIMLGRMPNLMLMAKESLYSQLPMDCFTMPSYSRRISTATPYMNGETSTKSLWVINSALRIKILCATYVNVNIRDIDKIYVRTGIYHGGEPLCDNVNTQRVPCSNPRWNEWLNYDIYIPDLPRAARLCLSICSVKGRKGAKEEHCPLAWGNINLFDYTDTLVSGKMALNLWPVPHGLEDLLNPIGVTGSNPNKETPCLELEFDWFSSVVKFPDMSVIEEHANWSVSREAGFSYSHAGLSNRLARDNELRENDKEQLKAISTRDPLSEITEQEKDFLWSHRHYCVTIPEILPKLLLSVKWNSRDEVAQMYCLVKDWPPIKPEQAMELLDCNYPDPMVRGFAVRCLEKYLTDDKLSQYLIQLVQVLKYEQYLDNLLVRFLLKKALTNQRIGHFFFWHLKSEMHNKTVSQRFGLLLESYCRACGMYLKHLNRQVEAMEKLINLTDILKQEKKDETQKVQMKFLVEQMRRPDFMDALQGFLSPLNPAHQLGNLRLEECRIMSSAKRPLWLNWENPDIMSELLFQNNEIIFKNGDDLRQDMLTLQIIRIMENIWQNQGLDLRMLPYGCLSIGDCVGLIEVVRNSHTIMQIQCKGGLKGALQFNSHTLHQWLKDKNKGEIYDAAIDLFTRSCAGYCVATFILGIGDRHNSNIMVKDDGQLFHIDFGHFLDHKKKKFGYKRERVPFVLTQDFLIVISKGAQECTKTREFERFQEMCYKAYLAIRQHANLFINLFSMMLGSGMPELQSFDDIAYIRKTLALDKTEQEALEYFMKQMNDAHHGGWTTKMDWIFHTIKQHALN

[4] = AUC (0 to infinity) in C57BL/6J mouse 3 mg/kg, po measured up to 30 hrs by LC-MS/MS analysis; format: ADME, organism-based; parameters: dose 3 mg/kg, route oral, time infinity; settings: in vivo
Summary of the method: (§2)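 Single-dose PK in male C57BL/6J mice (n = 6), dosed 1 mg/kg iv or 3 mg/kg orally. Plasma drug levels were measured by LC-MS, and PK parameters (Tmax, Cmax, t1/2, Cl, AUC, %F) were derived. Values are given as mean ± SD. Oral bioavailability was calculated against the iv AUC.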

[5] = molecular target: Serine/threonine-protein kinase mTOR (Homo sapiens, UniProt P42345); assay: Inhibition of mTOR (unknown origin) assessed as reduction in p70S6K phosphorylation
[6] = Cmax in C57BL/6J mouse at 3 mg/kg, po measured up to 30 hrs by LC-MS/MS analysis; format: ADME, organism-based; parameters: dose 3 mg/kg, route oral; settings: in vivo; summary of the method: as §1
[7] = Clearance in C57BL/6J mouse at 1 mg/kg, iv measured up to 30 hrs by LC-MS/MS analysis; format: ADME, organism-based; settings: in vivo; summary of the method: as §1
[8] = molecular target: T1, Phosphatidylinositol 4,5-bisphosphate 3-kinase catalytic subunit delta isoform (Homo sapiens, UniProt O00329); assay: Inhibition of human PI3Kdelta using PIP2 as substrate after 1 hr
T1 sequence (O00329 whole entry): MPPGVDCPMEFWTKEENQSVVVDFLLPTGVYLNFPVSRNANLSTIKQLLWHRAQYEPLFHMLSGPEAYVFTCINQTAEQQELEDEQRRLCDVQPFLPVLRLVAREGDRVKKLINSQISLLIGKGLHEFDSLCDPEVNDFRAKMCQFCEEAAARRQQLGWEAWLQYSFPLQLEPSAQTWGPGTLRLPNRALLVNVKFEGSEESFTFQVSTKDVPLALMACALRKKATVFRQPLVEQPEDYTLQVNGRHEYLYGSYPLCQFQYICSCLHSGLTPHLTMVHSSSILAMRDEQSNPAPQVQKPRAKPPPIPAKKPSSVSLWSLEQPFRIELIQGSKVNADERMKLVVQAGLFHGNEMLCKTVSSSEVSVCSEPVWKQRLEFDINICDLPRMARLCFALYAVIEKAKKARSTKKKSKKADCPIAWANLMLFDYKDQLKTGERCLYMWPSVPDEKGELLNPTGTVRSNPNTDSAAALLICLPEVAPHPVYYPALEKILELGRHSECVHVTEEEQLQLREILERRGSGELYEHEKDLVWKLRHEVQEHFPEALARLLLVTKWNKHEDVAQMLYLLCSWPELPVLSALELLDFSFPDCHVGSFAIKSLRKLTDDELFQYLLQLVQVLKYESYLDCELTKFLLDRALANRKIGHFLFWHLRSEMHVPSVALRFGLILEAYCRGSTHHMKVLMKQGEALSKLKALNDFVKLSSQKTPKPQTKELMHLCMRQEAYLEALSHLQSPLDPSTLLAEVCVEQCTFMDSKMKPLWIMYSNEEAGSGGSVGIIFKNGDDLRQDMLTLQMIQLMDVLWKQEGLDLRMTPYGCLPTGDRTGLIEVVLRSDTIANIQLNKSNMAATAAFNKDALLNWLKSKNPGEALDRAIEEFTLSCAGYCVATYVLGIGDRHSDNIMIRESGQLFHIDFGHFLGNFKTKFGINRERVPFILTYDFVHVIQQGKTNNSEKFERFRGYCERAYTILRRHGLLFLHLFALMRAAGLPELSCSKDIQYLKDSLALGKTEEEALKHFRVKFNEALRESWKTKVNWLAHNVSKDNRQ

[9] = AUC (0 to infinity) in C57BL/6J mouse 1 mg/kg, iv measured up to 30 hrs by LC-MS/MS analysis; format: ADME, organism-based; parameters: dose 1 mg/kg, time infinity, route intravenous; settings: in vivo; summary of the method: as §2
[10] = Half life in C57BL/6J mouse at 3 mg/kg, po measured up to 30 hrs by LC-MS/MS analysis; format: ADME, organism-based; settings: in vivo; summary of the method: as §1
[11] = molecular target: Phosphatidylinositol 4,5-bisphosphate 3-kinase catalytic subunit gamma isoform (Homo sapiens, UniProt P48736); assay: Inhibition of human PI3Kgamma using PIP2 as substrate after 1 hr
Sequence of Phosphatidylinositol 4,5-bisphosphate 3-kinase catalytic subunit gamma isoform (P48736 whole entry, canonical isoform): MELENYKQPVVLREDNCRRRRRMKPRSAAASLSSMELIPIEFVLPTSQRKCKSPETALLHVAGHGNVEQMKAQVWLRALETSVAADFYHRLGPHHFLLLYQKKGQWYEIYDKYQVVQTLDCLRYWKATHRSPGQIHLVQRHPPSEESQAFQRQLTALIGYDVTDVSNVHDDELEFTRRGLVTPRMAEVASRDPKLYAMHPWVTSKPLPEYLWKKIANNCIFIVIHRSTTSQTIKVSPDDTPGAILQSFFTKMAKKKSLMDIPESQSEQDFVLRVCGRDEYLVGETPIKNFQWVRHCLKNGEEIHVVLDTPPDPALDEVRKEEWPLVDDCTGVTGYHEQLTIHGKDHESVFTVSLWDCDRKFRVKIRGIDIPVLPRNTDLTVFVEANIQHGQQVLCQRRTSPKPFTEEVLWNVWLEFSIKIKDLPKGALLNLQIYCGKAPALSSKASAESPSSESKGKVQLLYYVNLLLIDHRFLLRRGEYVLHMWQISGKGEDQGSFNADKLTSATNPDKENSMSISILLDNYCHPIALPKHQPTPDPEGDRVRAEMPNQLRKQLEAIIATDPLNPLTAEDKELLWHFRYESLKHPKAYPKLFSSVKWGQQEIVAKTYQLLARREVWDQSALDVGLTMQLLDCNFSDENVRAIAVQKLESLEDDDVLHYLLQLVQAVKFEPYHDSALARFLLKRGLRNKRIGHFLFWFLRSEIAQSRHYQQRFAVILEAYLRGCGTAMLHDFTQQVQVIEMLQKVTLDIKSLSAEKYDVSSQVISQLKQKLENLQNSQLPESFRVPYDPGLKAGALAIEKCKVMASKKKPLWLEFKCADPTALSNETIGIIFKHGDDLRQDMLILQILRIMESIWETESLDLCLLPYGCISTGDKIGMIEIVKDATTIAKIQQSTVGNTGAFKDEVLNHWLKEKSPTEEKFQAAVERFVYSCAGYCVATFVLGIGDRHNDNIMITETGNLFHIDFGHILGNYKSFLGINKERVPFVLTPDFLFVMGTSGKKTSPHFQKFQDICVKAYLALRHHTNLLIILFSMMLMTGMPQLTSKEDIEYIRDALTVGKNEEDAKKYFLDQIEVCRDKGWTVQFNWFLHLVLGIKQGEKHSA

[12] = Oral bioavailability in C57BL/6J mouse at 3 mg/kg measured up to 30 hrs by LC-MS/MS analysis; format: ADME, organism-based; settings: in vivo; summary of the method: as §1

SMILES	Tmax [1] [h]	IC50 [2] [nM]	IC50 [3] [nM]	AUC [4] [ng·h/mL]	IC50 [5] [nM]	Cmax [6] [ng/mL]	clearance [7] [mL/min/kg]	IC50 [8] [nM]	AUC [9] [ng·h/mL]	half-life [10] [h]	IC50 [11] [nM]	bioavailability [12] [%]
COc1ccc(Cn2c(=O)n(C)c3c4cc(-c5cnc6ccccc6c5)ccc4ncc32)cc1	0.38	342	421	329	676	128	22.9	9.5	743	2.31	38	14.8
COc1ccc(Cn2c(=O)n(C)c3c4cc(-c5cccnc5)ccc4ncc32)cc1								20				
COc1ccc(Cn2c(=O)n(C)c3cnc4ccc(-c5cnc(OC)c(NS(C)(=O)=O)c5)cc4c32)cc1		241	289		580			4.1			42	
